These results are taken from ChEMBL document CHEMBL5104225, “Synthesis and structure-activity relationship studies of N-terminal analogues of the lipopeptide antibiotics brevicidine and laterocidine” (RSC Med Chem, 2022).

Converted amounts (≈) assume the structure as drawn. Bridge positions count the residues as written; N and C are the ends. Square brackets hold non-standard residues; d marks the D form. Peptide text beside a SMILES is read from it. * marks the point of attachment. ξ: configuration not given here. Octanoyl(7-Me) = CC(C)CCCCCC(=O)*; Palmitoyl = CCCCCCCCCCCCCCCC(=O)*; Hexanoyl(4ξ-Me) = CCC(C)CCC(=O)*; Myristoyl = CCCCCCCCCCCCCC(=O)*; dOrn = NCCC[C@@H](N)C(=O)O; Octanoyl = CCCCCCCC(=O)*; Orn = NCCC[C@H](N)C(=O)O A value given as a limit tells only on which side of the number the result lay.

In one series the test system is Staphylococcus aureus. Kind of series: Antibacterial activity against Staphylococcus aureus USA300 assessed as inhibition of bacterial growth incubated for 18 hrs by CLSI protocol based method. In kind it is functional. In short, it runs like this: (§1)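 Single colonies from blood agar (16 h, 37 °C) grown in TSB at 37 °C, 220 rpm to OD600 ~0.5, then diluted in MHB to 2×10^5 CFU/mL. Mixed with serial MHB dilutions of DMSO stocks in polypropylene plates, sealed, and incubated 18 h at 37 °C, 600 rpm. MIC was taken as the lowest concentration with no visible growth; three technical replicates.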

Series [1] deals with Escherichia coli. The series can be described thus: Antibacterial activity against colistin-resistant Escherichia coli ATCC 25922 carrying MCR-1 gene assessed as inhibition of bacterial growth incubated for 18 hrs by CLSI protocol based method. The series is classed as functional. In short, it runs like this: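 Broth microdilution MIC. MCR-1 strain grown from glycerol stock in TSB with kanamycin (16 h, 37 °C, 220 rpm), diluted 100-fold in the same medium and grown to OD600 about 0.5. Cells were diluted in MHB to 2×10^5 CFU/mL and added 1:1 to serial dilutions in MHB. Incubated 18 h, 37 °C, 600 rpm; visual lowest no-growth concentration; three technical replicates.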

For another series, the system named is Klebsiella pneumoniae. The series can be described thus: Antibacterial activity against Klebsiella pneumoniae ATCC 13883 assessed as inhibition of bacterial growth incubated for 18 hrs by CLSI protocol based method. In kind it is functional. In short, it runs like this:
as §1

For a further series, the system named is Acinetobacter baumannii. Kind of series: Antibacterial activity against Acinetobacter baumannii ATCC 17961 assessed as inhibition of bacterial growth incubated for 18 hrs by CLSI protocol based method. The series is classed as functional. In short, it runs like this:
as §1

In a further series the test system is Pseudomonas aeruginosa. The series can be described thus: Antibacterial activity against Pseudomonas aeruginosa PAO1 assessed as inhibition of bacterial growth incubated for 18 hrs by CLSI protocol based method. In kind it is functional. In short, it runs like this: as §1
For series [2], the system named is Escherichia coli. The series can be described thus: Antibacterial activity against Escherichia coli ATCC 25922 assessed as inhibition of bacterial growth incubated for 18 hrs by CLSI protocol based method. The series is classed as functional. In short, it runs like this: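 Broth microdilution MIC. Strain streaked from glycerol stock on sheep blood agar (16 h, 37 °C); a colony was grown in TSB at 37 °C, 220 rpm, to OD600 about 0.5. Cells were diluted in MHB to 2×10^5 CFU/mL and added 1:1 to serial dilutions in MHB in polypropylene plates.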

The test system of a further series is Erythrocyte. The series can be described thus: Hemolytic activity in sheep red blood cell assessed as hemolysis at 64 ug/ml incubated for 1 hrs relative to control. The series is classed as toxicity, cell-based, Ovis aries. The settings on record: at 64 µg/mL. In short, it runs like this:
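Defibrinated sheep erythrocytes were washed five times in PBS with 0.002% Tween20 and normalized so the positive control read 2.5–3.0 at 415 nm. Cells were mixed with peptide at 64 µg/mL and held 1 h at 37 °C, shaking 500 rpm, then centrifuged. Supernatant A415 was background-corrected against buffer and expressed as % of 0.1% Triton X-100. Run in triplicate.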

As usually defined, the MIC is the lowest concentration found to suppress growth. As for `CCCCCCCCCCCCCC(=O)N[C@H](CC(N)=O)C(=O)N[C@H](Cc1ccc(O)cc1)C(=O)N[C@H](Cc1c[nH]c2ccccc12)C(=O)N[C@H](CCCN)C(=O)N[C@@H](CCCN)C(=O)NCC(=O)N[C@H](CCCN)C(=O)N[C@@H](Cc1c[nH]c2ccccc12)C(=O)N[C@@H]1C(=O)N[C@@H]([C@@H](C)CC)C(=O)NCC(=O)N[C@@H](CO)C(=O)O[C@@H]1C` (Myristoyl-[dN][dY][dW][dOrn][Orn]G[dOrn]WTIGS; ester 9-C), the minimal inhibitory concentration (MIC) with Staphylococcus aureus is more than 32 µg/mL; in the series on Escherichia coli [1], 16 µg/mL (≈ 9.89 µM); in the series with Klebsiella pneumoniae, 32 µg/mL (≈ 19.8 µM); in the series with Acinetobacter baumannii it was 4 µg/mL (≈ 2.47 µM); in the series with Pseudomonas aeruginosa, 32 µg/mL (≈ 19.8 µM); in the series on Escherichia coli [2], 16 µg/mL (≈ 9.89 µM).
In the case of `CCCCCCCCCCCCCC(=O)N[C@H](CO)C(=O)N[C@H](Cc1ccc(O)cc1)C(=O)N[C@H](Cc1c[nH]c2ccccc12)C(=O)N[C@H](CCCN)C(=O)N[C@@H](CCCN)C(=O)NCC(=O)N[C@H](CCCN)C(=O)N[C@@H](Cc1c[nH]c2ccccc12)C(=O)N[C@@H]1C(=O)N[C@@H]([C@@H](C)CC)C(=O)N[C@@H](CC(N)=O)C(=O)NCC(=O)NCC(=O)O[C@@H]1C` (Myristoyl-[dS][dY][dW][dOrn][Orn]G[dOrn]WTINGG; ester 9-C), the MIC in the series with Staphylococcus aureus turned out to be 16 µg/mL (≈ 9.55 µM); in the series on Escherichia coli [1], 8 µg/mL (≈ 4.78 µM); with Klebsiella pneumoniae it was 8 µg/mL (≈ 4.78 µM); in the series with Acinetobacter baumannii, 2 µg/mL (≈ 1.19 µM); with Pseudomonas aeruginosa it was 8 µg/mL (≈ 4.78 µM); in the series on Escherichia coli [2] it was 8 µg/mL (≈ 4.78 µM).
As to `CCCCCCCC(=O)N[C@H](CC(N)=O)C(=O)N[C@H](Cc1ccc(O)cc1)C(=O)N[C@H](Cc1c[nH]c2ccccc12)C(=O)N[C@H](CCCN)C(=O)N[C@@H](CCCN)C(=O)NCC(=O)N[C@H](CCCN)C(=O)N[C@@H](Cc1c[nH]c2ccccc12)C(=O)N[C@@H]1C(=O)N[C@@H]([C@@H](C)CC)C(=O)NCC(=O)N[C@@H](CO)C(=O)O[C@@H]1C` (Octanoyl-[dN][dY][dW][dOrn][Orn]G[dOrn]WTIGS; ester 9-C), the MIC was more than 32 µg/mL in the series on Staphylococcus aureus; 16 µg/mL (≈ 10.4 µM) in the series with Escherichia coli [1]; 16 µg/mL (≈ 10.4 µM) in the series with Klebsiella pneumoniae; 16 µg/mL (≈ 10.4 µM) in the series with Acinetobacter baumannii; 8 µg/mL (≈ 5.22 µM) with Pseudomonas aeruginosa; 16 µg/mL (≈ 10.4 µM) in the series on Escherichia coli [2].
As to `CCCCCCCC(=O)N[C@H](CO)C(=O)N[C@H](Cc1ccc(O)cc1)C(=O)N[C@H](Cc1c[nH]c2ccccc12)C(=O)N[C@H](CCCN)C(=O)N[C@@H](CCCN)C(=O)NCC(=O)N[C@H](CCCN)C(=O)N[C@@H](Cc1c[nH]c2ccccc12)C(=O)N[C@@H]1C(=O)N[C@@H]([C@@H](C)CC)C(=O)N[C@@H](CC(N)=O)C(=O)NCC(=O)NCC(=O)O[C@@H]1C` (Octanoyl-[dS][dY][dW][dOrn][Orn]G[dOrn]WTINGG; ester 9-C), the minimal inhibitory concentration (MIC) in the series with Staphylococcus aureus was more than 32 µg/mL; in the series on Escherichia coli [1] it was 2 µg/mL (≈ 1.26 µM); with Klebsiella pneumoniae it was 2 µg/mL (≈ 1.26 µM); with Acinetobacter baumannii it was 4 µg/mL (≈ 2.51 µM); in the series on Pseudomonas aeruginosa, 2 µg/mL (≈ 1.26 µM); with Escherichia coli [2], 2 µg/mL (≈ 1.26 µM).
`CCCCCCCCCCCCCCCC(=O)N[C@H](CO)C(=O)N[C@H](Cc1ccc(O)cc1)C(=O)N[C@H](Cc1c[nH]c2ccccc12)C(=O)N[C@H](CCCN)C(=O)N[C@@H](CCCN)C(=O)NCC(=O)N[C@H](CCCN)C(=O)N[C@@H](Cc1c[nH]c2ccccc12)C(=O)N[C@@H]1C(=O)N[C@@H]([C@@H](C)CC)C(=O)N[C@@H](CC(N)=O)C(=O)NCC(=O)NCC(=O)O[C@@H]1C` (Palmitoyl-[dS][dY][dW][dOrn][Orn]G[dOrn]WTINGG; ester 9-C): the minimal inhibitory concentration (MIC) in the series with Staphylococcus aureus is 32 µg/mL (≈ 18.8 µM); in the series with Escherichia coli [1] it was 32 µg/mL (≈ 18.8 µM); in the series on Klebsiella pneumoniae it was more than 32 µg/mL; in the series with Acinetobacter baumannii, 4 µg/mL (≈ 2.35 µM); in the series with Pseudomonas aeruginosa, 32 µg/mL (≈ 18.8 µM); in the series with Escherichia coli [2], 32 µg/mL (≈ 18.8 µM).
As to `CCC(C)CCC(=O)N[C@H](CC(N)=O)C(=O)N[C@H](Cc1ccc(O)cc1)C(=O)N[C@H](Cc1c[nH]c2ccccc12)C(=O)N[C@H](CCCN)C(=O)N[C@@H](CCCN)C(=O)NCC(=O)N[C@H](CCCN)C(=O)N[C@@H](Cc1c[nH]c2ccccc12)C(=O)N[C@@H]1C(=O)N[C@@H]([C@@H](C)CC)C(=O)NCC(=O)N[C@@H](CO)C(=O)O[C@@H]1C` (some centres undefined) ({Hexanoyl(4ξ-Me)}-[dN][dY][dW][dOrn][Orn]G[dOrn]WTIGS; ester 9-C), the MIC in the series on Staphylococcus aureus is more than 32 µg/mL; in the series with Escherichia coli [1], 4 µg/mL (≈ 2.63 µM); with Klebsiella pneumoniae, 2 µg/mL (≈ 1.32 µM); in the series on Acinetobacter baumannii it was 4 µg/mL (≈ 2.63 µM); in the series on Pseudomonas aeruginosa, 8 µg/mL (≈ 5.26 µM); in the series with Escherichia coli [2] it was 4 µg/mL (≈ 2.63 µM).
`CC[C@H](C)[C@@H]1NC(=O)[C@@H](NC(=O)[C@H](Cc2c[nH]c3ccccc23)NC(=O)[C@@H](CCCN)NC(=O)CNC(=O)[C@H](CCCN)NC(=O)[C@@H](CCCN)NC(=O)[C@@H](Cc2c[nH]c3ccccc23)NC(=O)[C@@H](Cc2ccc(O)cc2)NC(=O)[C@@H](CO)NC(=O)CCCCCC(C)C)[C@@H](C)OC(=O)CNC(=O)CNC(=O)[C@H](CC(N)=O)NC1=O` ({Octanoyl(7-Me)}-[dS][dY][dW][dOrn][Orn]G[dOrn]WTINGG; ester 9-C): the minimal inhibitory concentration (MIC) in the series with Staphylococcus aureus was more than 32 µg/mL; in the series on Escherichia coli [1] it was 2 µg/mL (≈ 1.25 µM); in the series with Klebsiella pneumoniae, 2 µg/mL (≈ 1.25 µM); with Acinetobacter baumannii, 2 µg/mL (≈ 1.25 µM); in the series on Pseudomonas aeruginosa, 4 µg/mL (≈ 2.49 µM); in the series with Escherichia coli [2], 2 µg/mL (≈ 1.25 µM).
Turning to COLISTIN [listing 1 of 2 here], in the series on Erythrocyte, the Activity is on record as less than 0.1%.
For COLISTIN [listing 2 of 2 here], the minimal inhibitory concentration (MIC) in the series on Staphylococcus aureus was more than 32 µg/mL; in the series with Escherichia coli [1] it was 8 µg/mL; with Klebsiella pneumoniae, 0.5 µg/mL; with Acinetobacter baumannii it was less than 0.25 µg/mL; in the series with Pseudomonas aeruginosa, 4 µg/mL; in the series with Escherichia coli [2], 0.5 µg/mL.
